Published values from different studies.
Protocols differ between the studies behind these lines. Converted amounts (≈) assume the structure as drawn.

| Structure (SMILES) | target or system | assay | system | setting | measurement | result |
| --- | --- | --- | --- | --- | --- | --- |
| CC[C@H](C)C[C@H](C)CCCCCCCCC(=O)N[C@H]1C[C@@H](O)[C@@H](NCCN)NC(=O)[C@@H]2[C@@H](O)CCN2C(=O)[C@H]([C@H](O)CCN)NC(=O)[C@H]([C@H](O)[C@@H](O)c2ccc(O)cc2)NC(=O)[C@@H]2C[C@@H](O)CN2C(=O)[C@H]([C@@H](C)O)NC1=O | Nakaseomyces glabratus | microbial growth, broth dilution | ATCC15126 | 48 h | MIC | 0.25 µg/mL (≈ 0.229 µM) |
| C#Cc1cccc(C=NNC(=O)c2ccc(Br)c(Br)c2)c1O | Cryptococcus neoformans | microbial killing | – | – | MFC | 0.12 µg/mL (≈ 0.284 µM) |
| CC(=O)O[C@H]1C(=O)[C@@]2(C)[C@H]([C@H](OC(=O)c3ccccc3)[C@]3(O)C[C@H](OC(=O)[C@H](O)[C@@H](NC(=O)c4ccccc4)c4ccccc4)C(C)=C1C3(C)C)[C@]1(OC(C)=O)CO[C@@H]1C[C@@H]2O | HaCaT | cell growth or viability, CCK-8 | – | 12.5 µM, 72 h | inhibition | > 90% |
| O=C1CCP(=[Se])(c2ccccc2)CC1 | HaCaT | cell growth or viability, MTT | – | 72 h | IC50 | > 100 µM |
| CC[C@H](C)[C@@H]([C@@H](CC(=O)N1CCC[C@H]1[C@H](OC)[C@@H](C)C(=O)N[C@H](C)[C@@H](O)c1ccccc1)OC)N(C)C(=O)[C@@H](NC(=O)[C@@H](NC)C(C)C)C(C)C | Daudi | cell growth or viability, CCK-8 | – | – | IC50 | 0.00185 µM |
| N.N.[Cl][Pt][Cl] | OCI-LY19 | cell growth or viability, ATP luminescence | – | 10 µM, 72 h | inhibition | 100% |
| COc1cnc(OC)n2nc(NS(=O)(=O)c3c(OCC(F)F)cccc3C(F)(F)F)nc12 | HaCaT | cell growth or viability, CCK-8 | – | 50 µM, 72 h | inhibition | 0.69% |
| C#Cc1ccc(C=NNC(=O)c2ccc(Br)cc2)c(O)c1 | Cryptococcus neoformans | microbial growth, broth dilution | – | pH 7.4 | MIC80 | 0.03 µg/mL (≈ 0.0874 µM) |
| S=P1(C2CCCCC2)CCCCC1 | HaCaT | cell growth or viability, MTT | – | 72 h | IC50 | > 100 µM |
| C#Cc1ccc(C=NNC(=O)c2ccc(COCCC)cc2)c(O)c1 | Cryptococcus neoformans | microbial growth, broth dilution | – | pH 7.4 | MIC80 | 0.015 µg/mL (≈ 0.0446 µM) |
| CC[C@@]1(O)C(=O)OCc2c1cc1n(c2=O)Cc2cc3ccccc3nc2-1 | SNB-19 | cell growth or viability, SRB | – | 48 h | IC50 | 52.9 µM |
| C#Cc1ccc(C=NNC(=O)c2cc(Br)cc(Br)c2O)c(O)c1 | Cryptococcus neoformans | microbial growth, broth dilution | – | pH 7.4 | MIC80 | 0.03 µg/mL (≈ 0.0685 µM) |
| N.N.[Cl][Pt][Cl] | HaCaT | cell growth or viability, MTT | – | 72 h | IC50 | 6.3 µM |
